Laboratory results reported in ChEMBL document CHEMBL1287755, “Design, synthesis and inhibition activity of novel cyclic peptides against protein tyrosine phosphatase A from Mycobacterium tuberculosis” (Bioorg Med Chem, 2010).

Assays:
[1] = molecular target: T1, Low molecular weight protein-tyrosine phosphatase A (Mycobacterium tuberculosis) (UniProt P9WIA1); assay: Binding affinity to Mycobacterium tuberculosis recombinant protein tyrosine phosphatase A by fluorescence quenching assay
T1 sequence (whole entry): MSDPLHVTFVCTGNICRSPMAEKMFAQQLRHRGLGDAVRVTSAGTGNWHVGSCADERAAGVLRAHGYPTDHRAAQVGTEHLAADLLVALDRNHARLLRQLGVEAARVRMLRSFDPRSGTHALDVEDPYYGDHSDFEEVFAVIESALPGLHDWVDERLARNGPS
How it was run: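 Intrinsic tryptophan fluorescence of MPtpA, held at 2 µM, recorded at 20 °C in a 10 mm quartz cuvette. Emission maximum at 340 nm followed during titration with the peptide, up to a 1:10 protein:peptide ratio. Data fitted to Stern–Volmer (F0/F = 1 + Ksv[Q]) and Scatchard plots to give quenching and binding constants.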

[2] = molecular target: T1, Low molecular weight protein-tyrosine phosphatase A (Mycobacterium tuberculosis); assay: Binding affinity to Mycobacterium tuberculosis recombinant protein tyrosine phosphatase A by circular dichroism spectral analysis
How it was run: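 Far-UV CD of recombinant MPtpA at 25 °C in Tris buffer, 10 mm quartz cell. Spectra taken over 195–240 nm at 50 nm/min with 4 s response. Buffer blank containing the ligand subtracted. Protein:peptide ratio titrated from 2:1 up to 1:6. Changes followed at the α-helix minima, 208 and 222 nm, and a binding constant was derived from the titration.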

[3] = molecular target: T2, Low molecular weight protein-tyrosine phosphatase A (Mycobacterium tuberculosis, UniProt P9WIA1); assay: Inhibition of Mycobacterium tuberculosis recombinant protein tyrosine phosphatase A by Lineweaver-Burke plot analysis
T2 sequence (P9WIA1 whole entry): T1 sequence (whole entry)
How it was run: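 Recombinant wild-type MPtpA (purified, purity by SDS-PAGE, concentration from A280) held at 1 µM. Phosphatase activity measured at 25 °C in 0.1 M Tris, 0.15 M NaCl, 1 mM EDTA, pH 7.5, with pNPP substrate. p-Nitrophenol release read at 405 nm. Inhibitors added from methanol, final methanol ≤3% v/v. Inhibitor typically 10–50 µM, substrate 100–300 µM. Triplicate assays. Mode of inhibition from double-reciprocal plots. Ki taken from a plot of Km/Vmax versus [I].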

Question: Which Kb [1] does the source give for C[C@@H]1NC(=O)[C@H](C)NC(=O)[C@H](C)NC(=O)[C@@H]([C@@H](Nc2ccccc2)c2ccccc2)CNC1=O here?
Answer: The Kb was 3.27 ×10⁴ /M.

Question: What about the Kb [2] of the same compound?
Answer: Its Kb is 3.3 ×10⁴ /M.

Question: What about the Ki [3] of the same compound?
Answer: The Ki was 199 µM.

Question: For O=C1CNC(=O)[C@H](Cc2ccc(O)cc2)NC(=O)[C@@H]([C@@H](Nc2ccccc2)c2ccccc2)CN1, which Kb [1] is on record?
Answer: The Kb was 1.5 ×10⁵ /M.

Question: What about the Kb [2] of the same compound?
Answer: The Kb was 1.2 ×10⁵ /M.

Question: What about the Ki [3] of the same compound?
Answer: Its Ki is 8 µM.

Question: O=C1CNC(=O)[C@@H]([C@@H](Nc2ccccc2)c2ccccc2)CN1 was tested. Which Kb [1] did it give?
Answer: The Kb was 3.41 ×10⁴ /M.

Question: What about the Kb [2] of the same compound?
Answer: The Kb was 3.6 ×10⁴ /M.

Question: And the Ki [3]?
Answer: The Ki was 140 µM.

Question: How did the Kb [1] turn out when O=C1CNC(=O)CNC(=O)[C@@H]([C@@H](Nc2ccccc2)c2ccco2)CN1 was run?
Answer: The Kb was 2.99 ×10⁴ /M.

Question: And the Kb [2]?
Answer: Its Kb is 2.95 ×10⁴ /M.

Question: What about the Ki [3] of the same compound?
Answer: The Ki was 215 µM.

Question: With O=C1CC[C@H](C(=O)O)NC(=O)[C@@H]([C@@H](Nc2ccccc2)c2ccccc2)CN1 as the compound, how does the Kb [1] read?
Answer: Its Kb is 8.89 ×10⁴ /M.

Question: And the Kb [2]?
Answer: The Kb was 8.5 ×10⁴ /M.

Question: And the Ki [3]?
Answer: Its Ki is 36.3 µM.

Question: Which Kb [1] does the source give for O=C1CNC(=O)CNC(=O)[C@@H]([C@@H](Nc2ccccc2)c2ccccc2)CN1 here?
Answer: Its Kb is 4.87 ×10⁴ /M.

Question: And the Kb [2]?
Answer: The Kb was 4.7 ×10⁴ /M.

Question: And the Ki [3]?
Answer: The Ki was 85.5 µM.

Question: Which Kb [1] does the source give for C[C@@H]1NC(=O)[C@H](C)NC(=O)[C@@H]([C@@H](Nc2ccccc2)c2ccccc2)CNC1=O here?
Answer: The Kb was 1 ×10⁴ /M.

Question: And the Kb [2]?
Answer: Its Kb is 1.1 ×10⁴ /M.

Question: And the Ki [3]?
Answer: Its Ki is 220 µM.
